According to ChEMBL document CHEMBL4673245, “Discovery of AZD9833, a Potent and Orally Bioavailable Selective Estrogen Receptor Degrader and Antagonist” (J Med Chem, 2020):
In brackets after ≈: the same amount, converted by molar mass.

Experiments:
[1] = Intrinsic clearance in mouse hepatocytes assessed per million cells; assay type: ADME, cell-based, Hepatocyte; details: read-out: CLH
Procedure, shortened: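 Compound added from DMSO stock to isolated hepatocytes diluted to 1x10⁶ cells/mL. Metabolic turnover rate is reported as intrinsic clearance in µl/min/10⁶ cells.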

[2] = Antitumor activity against human […] cells xenografted in CB17 SCID mouse assessed as tumor regression at 10 mg/kg, po administered daily via oral gavage for 21 days relative to control; assay type: functional, MCF7; details: time 21 day
[3] = Fraction unbound in dog plasma; assay type: ADME, cell-free, Canis lupus familiaris
[4] = Solubility of compound in phosphate buffer at pH 7.4 using crystalline form of sample; assay type: physicochemical
[5] = Solubility of compound in stimulated gastric fluid using crystalline form of sample; assay type: physicochemical; details: simulated gastric fluid
[6] = Antitumor activity against human […] cells xenografted in CB17 SCID mouse assessed as tumor growth inhibition at 2 mg/kg, po administered daily via oral gavage for 21 days relative to control; assay type: functional; details: MCF7, po, time 21 day, read-out: TGI
[7] = Dissociation constant, dibasic pKa of compound in 0.1 M potassium chloride in presence of azetidine by UV-vis spectroscopy; assay type: physicochemical
[8] = In vivo antagonist activity at ERalpha in human MCF7 cells xenografted CB17 SCID mouse assessed as decrease in PR expression level at 50 mg/kg, po administered daily via oral gavage for 21 days measured 24 hrs post last dose by Western blot analysis relative to control; assay type: functional; design: scale not given: the % may be the effect or the level left; details: time 21 day
[9] = Stability of compound at 40 degC and 75% relative humidity assessed parent compound remaining measured after 3 months using crystalline form of sample by chromatographic method; assay type: physicochemical; details: solid sample, read-out: Stabilty
[10] = Photostability of compound under 1.2 mil lux.h white light and 200 W.h/m2 UV light assessed parent compound remaining using crystalline form of sample by chromatographic method; assay type: physicochemical
[11] = Clearance in rat at 0.5 mg/kg, iv or 1 mg/kg, po; assay type: ADME, organism-based; details: in vivo
Procedure, shortened: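 Rat PK: single IV dose 0.5 mg/kg and oral dose 1 mg/kg, formulated in 5% DMSO:95% hydroxypropyl-β-cyclodextrin (30% w/v), dosed at 1 mL/kg IV and 4 mL/kg PO.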

[12] = In vivo antagonist activity at ERalpha in human MCF7 cells xenografted CB17 SCID mouse assessed as decrease in PR expression level at 10 mg/kg, po administered daily via oral gavage for 21 days measured 24 hrs post last dose by Western blot analysis relative to control; assay type: functional; design: scale not given: the % may be the effect or the level left; details: time 21 day
[13] = biological target: Histamine H3 receptor (Homo sapiens, UniProt Q9Y5N1); test: Antagonist activity at human histamine H3 receptor expressed in CHO-K1 cells after 10 mins by HTRF assay; assay type: cell-based
Chain of Histamine H3 receptor (Q9Y5N1 whole entry): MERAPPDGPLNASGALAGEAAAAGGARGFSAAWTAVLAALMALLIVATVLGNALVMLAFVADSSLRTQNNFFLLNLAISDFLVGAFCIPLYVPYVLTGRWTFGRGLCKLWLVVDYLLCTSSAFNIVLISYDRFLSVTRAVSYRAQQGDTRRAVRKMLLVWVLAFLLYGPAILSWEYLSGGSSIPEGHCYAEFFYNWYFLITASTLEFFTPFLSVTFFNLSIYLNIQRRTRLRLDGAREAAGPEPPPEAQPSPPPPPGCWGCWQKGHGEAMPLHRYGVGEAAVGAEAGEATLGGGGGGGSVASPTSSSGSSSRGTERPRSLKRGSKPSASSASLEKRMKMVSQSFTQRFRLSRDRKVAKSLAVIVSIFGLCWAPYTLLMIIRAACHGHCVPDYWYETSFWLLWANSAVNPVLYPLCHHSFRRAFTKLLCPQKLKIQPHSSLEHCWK

[14] = Half-life in mouse at 2 mg/kg, iv or 5 mg/kg, po; assay type: ADME, organism-based; details: in vivo
[15] = Stability of compound at 60 degC and 75% relative humidity assessed parent compound remaining measured 1 week using crystalline form of sample by chromatographic method; assay type: physicochemical; details: solid sample, time 1 weeks, read-out: Stabilty
[16] = biological target: T1, Cytochrome P450 1A2 (Homo sapiens, UniProt P05177); test: Inhibition of CYP1A2 in human liver microsomes; assay type: ADME
T1 sequence (P05177 whole entry): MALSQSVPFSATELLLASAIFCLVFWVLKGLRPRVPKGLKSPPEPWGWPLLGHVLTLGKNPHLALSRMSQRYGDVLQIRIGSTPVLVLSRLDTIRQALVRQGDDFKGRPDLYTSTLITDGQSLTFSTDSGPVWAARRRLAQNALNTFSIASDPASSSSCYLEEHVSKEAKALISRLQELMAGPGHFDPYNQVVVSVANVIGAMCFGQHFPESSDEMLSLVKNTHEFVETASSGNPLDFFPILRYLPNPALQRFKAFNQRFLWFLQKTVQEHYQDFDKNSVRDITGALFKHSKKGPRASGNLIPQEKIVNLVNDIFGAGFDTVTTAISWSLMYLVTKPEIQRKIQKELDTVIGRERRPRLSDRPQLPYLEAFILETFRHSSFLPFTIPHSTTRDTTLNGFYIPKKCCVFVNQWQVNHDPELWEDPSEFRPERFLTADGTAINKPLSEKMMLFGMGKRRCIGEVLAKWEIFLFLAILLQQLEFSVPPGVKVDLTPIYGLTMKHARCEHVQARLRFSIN
Procedure, shortened: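 High-throughput human liver microsome panel of five CYP isoforms; inhibition reported as IC50.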

[17] = Chemical stability of compound assessed as drug degradation in buffer at pH 1 stored at 22 to 60 degreeC measured after 5 days; assay type: physicochemical; details: pH 1, 120 h, time 5 day

hepatocyte CLint [1]: 18 µL/min/1e6 cells
fraction unbound [3]: 0.15
solubility thermodynamic [4]: 400 µg/mL (≈ 839 µM)
solubility thermodynamic [5]: > 10000 µg/mL
pKa [7]: 8.4
remaining at 2190 h [9]: 99.3%
Stabilty [10]: 98.9%
clearance [11]: 73 mL/min/kg
IC50 [13]: 330 nM
half-life [14]: 5.1 h
remaining at 168 h [15]: 99.5%
IC50 [16]: > 30000 nM
Stabilty [17]: Unstable
Structure (SMILES): C[C@@H]1Cc2c(ccc3[nH]ncc23)[C@@H](c2ccc(NC3CN(CCCF)C3)cn2)N1CC(F)(F)F [CAMIZESTRANT]
Activity [2]: 15%
inhibition in vivo at 2 mg/kg [6]: 73%
Activity [8]: 6.3%
Activity [12]: 8.9%
